Screening data (PubChem)
Most compounds without a hit are left out; they make up all but 2.4% or so of the library.
H9c2 TAG inh – triacylglycerol accumulation inhibition. inhibition, % at 12.5 µM. H9c2 cells, Nile Red lipid (TAG) fluorescence; cells loaded with 200 µM oleic acid. 230,000 tested, 0.66% active;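 active = pattern-corrected inhibition of lipid staining of at least 50% with the nuclear-stain viability signal not falling by more than 50%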;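 note: 0% = DMSO wells and 100% = triacsin C control wells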
aDG glyco act – increases alpha dystroglycan glycosylation; Pro5-aDG cells, alpha-DG glycosylation AlphaScreen (IIH6); 0% Pro5, 100% B10-LARGE cell signal; activation, % at 10 µM; 360,000 tested, 0.22% active; AID 624168;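 active = activation of at least 8% versus controls, or a plate z-score of at least 8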;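 note: Pro5 are CHO cells carrying HIG-tagged alpha-DG that lacks glycosylation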
TbMetRS inhib – Trypanosoma brucei MetRS inhibition. AID 624268. inhibition, % at 11.9 µM. purified T. brucei MetRS, ATP depletion, Kinase-Glo luminescence. 360,000 tested, 0.4% active;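 active = inhibition above a per-plate cutoff of the control wells' mean inhibition plus 3 SD, cut at about 5.5% in these data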;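 note: 0% = DMSO wells median and 100% = median of wells with control inhibitor compound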
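Test system: purified T. brucei MetRS enzyme. Also added: ATP, methionine and E. coli bulk tRNA substrates. Compound: 11.9 µM single point. Schedule: 15 min enzyme-compound preincubation, 2 h reaction, 10 min detection, 25 °C. Signal: luciferase luminescence of residual ATP, Kinase-Glo. Evaluation: percent inhibition versus plate control medians. Controls: DMSO wells, low control.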
MC4R barr agon – agonists of human melanocortin 4 receptor (MC4R) beta-arrestin; P32245; U2OS MC4R beta-arrestin complementation, luminescence; percent of melanotan II response, DMSO zero; 360,000 tested, 0.98% active; activation, % at 8.9 µM;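 active = activation above a per-plate cutoff, the mean activation of sample wells on that plate plus 3 SD, cut at about 8% in these data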
MC4R antag cAMP – blocks human MC4R cAMP signaling; inhibition, % at 6.5 µM; MC4R-expressing cells, MTII-stimulated cAMP, LANCE TR-FRET; 360,000 tested, 0.48% active;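 active = inhibition above its plate's cutoff, the mean of tested wells on that plate plus 3 SD, cut at about 29% in these data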;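 note: 0% = Melanotan II alone and 100% = Melanotan II plus saturating MCL0020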
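System: U2OS-MC4R stable cell line; Technique: Eu-cAMP/anti-cAMP TR-FRET, emission 671 nm; Repeats: single well per compound; Also added: Melanotan II; Dosing: one concentration, 6.5 µM nominal; Schedule: 30-min compound, 1-h challenge, 1-h detection, room temperature.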
NTR1 ag – activates human neurotensin receptor 1; NTR1-U2OS beta-arrestin-GFP spot imaging, agonist mode; 330,000 tested, 0.17% active; AID 493036; activation, % at 20 µM; P30989;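 active = activation at or above 40% of the spot to cytoplasm intensity ratio, with at least 20 cells analyzed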;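 note: 0% = DMSO without peptide and 100% = 100 nM NTR1 peptide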
Target sequence (P30989 whole entry, looked up): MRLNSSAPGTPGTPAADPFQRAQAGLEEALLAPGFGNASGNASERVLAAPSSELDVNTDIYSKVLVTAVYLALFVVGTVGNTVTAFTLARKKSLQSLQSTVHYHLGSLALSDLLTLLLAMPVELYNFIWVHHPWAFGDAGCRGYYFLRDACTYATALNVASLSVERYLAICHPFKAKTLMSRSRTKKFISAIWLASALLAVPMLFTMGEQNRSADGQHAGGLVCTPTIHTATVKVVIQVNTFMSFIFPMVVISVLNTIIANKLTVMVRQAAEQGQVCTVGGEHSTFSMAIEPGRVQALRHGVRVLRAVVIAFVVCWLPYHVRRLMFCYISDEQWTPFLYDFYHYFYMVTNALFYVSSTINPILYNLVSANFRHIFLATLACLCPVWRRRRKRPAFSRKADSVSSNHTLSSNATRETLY
Starred values were filed as active, the others as inactive; . = no result shown.

SMILES	H9c2 TAG inh	aDG glyco act	TbMetRS inhib	MC4R barr agon	MC4R antag cAMP	NTR1 ag
CCOc1ccc(-n2c(-c3cccs3)nc3ccccc3c2=O)cc1	-37	0	-1	2	6	7
COC(COC(N)=O)C1=C(N2CC2)C(=O)C(C)=C(N2CC2)C1=O (stereo unspecified)	60*	0	0	-4	-15	.
CCOC(=O)[C@]12Cc3cc(C)ccc3[C@H]1N(Cc1ccccc1)C(=O)c1cc(F)c(F)cc12	.	0	0	.	.	.
O=C1NCN(c2ccccc2)C12CCN(C(CCc1ccccc1)c1nnnn1C1CCCC1)CC2 (stereo unspecified)	.	0	0	.	.	.
COc1ccc(C(=O)N/N=C/C23CC[C@@H](O)CC2(O)CC[C@@H]2[C@@H]3CCC3(C)C(C4=CC(=O)OC4)CCC23O)cc1 (stereo partly specified)	-9	0	0	6	2	0
CCOC(=O)[C@]12Cc3cc(C)ccc3[C@H]1N(C1CCCCC1)C(=O)c1cc(OC)ccc12	.	0	0	.	.	.
CC12CC[C@H]3[C@@H](CCC4(O)C[C@H](O)CCC34/C=N/NC(=O)c3ccc(O)cc3)C1(O)CCC2C1=CC(=O)OC1 (stereo partly specified)	-4	0	1	1	15	0
CCCCOc1ccc(CCN)cc1Cl	.	0	-1	8.3*	5	0
COc1cc(/C=C(/C)[N+](=O)[O-])ccc1OCc1ccccc1Cl	.	-1	0	-5	32*	39
CCn1nc(-c2cccs2)nc2c(=O)n(C)c(=O)nc1-2	10	0	22*	1	-38	.
CC1=C(C)CN2CC(C#N)=C(N)C2C1 (stereo unspecified)	.	0	0	.	.	.
COc1cc2nc(CN3CC=C(c4ccccc4)CC3)[nH]c(=O)c2cc1OC	73*	0	0	2	13	1
COc1cc(OC)c(OC)cc1/C=C1/C(=O)NC(=O)N(Cc2ccccc2)C1=O	-9	0	0	1	9	10
COC1=C(C)C(=O)C2=C(C1=O)C(CO)N1C(C#N)C3CC4C(C1C2N1CCOC41)N3C (stereo unspecified)	83*	0	0	0	2	.
Cc1[nH]c2ccc(OC(F)(F)F)cc2c1CCNCc1cccc([N+](=O)[O-])c1	.	1	-1	2	-8	9
C[C@@H]1O[C@@H](O[C@H]2C[C@@H](O)[C@]3(CO)[C@H]4[C@H](O)C[C@]5(C)[C@@H](C6COC(=O)C6)CC[C@]5(O)[C@@H]4CC[C@]3(O)C2)[C@H](O)[C@H](O)[C@H]1O (stereo partly specified)	-6	0	0	24*	6	1
Cc1cc(C)cc(N2C(=O)NC(=O)/C(=C\c3cccn3-c3ccc(Cl)cc3)C2=O)c1	.	0	-1	4	5	50*
COC(=O)[C@@H]1N=C(c2ccc(OC)cc2)O[C@]12C(=O)N(Cc1ccc(OC)cc1)c1ccccc12	.	0	-2	.	.	.
CC[C@@H](O)C[C@H]1CCC[C@@]2(C[C@@H]3OC(=O)/C=C/[C@@](C)(O)[C@@H](O)[C@H](C)[C@@H](O)[C@H](OC4CCC(N(C)C)C(C)O4)[C@@H](O)[C@](C)(O)CCCCC/C=C/[C@@H]4CC(C)(C)O[C@@]4(O)C[C@H](O2)[C@H]3C)O1 (stereo partly specified)	58*	0	0	-2	1	.
O=c1[nH]c2ccccc2n1C1CCN(Cc2ccc(-c3nc4ccc(F)cc4nc3-c3ccccc3)cc2)CC1	.	0	-1	.	.	.
CCOC(=O)[C@]12Cc3ccccc3[C@H]1N(CCC(=O)OC)C(=O)c1ccccc12	.	0	-2	.	.	.
C[C@]12C[C@H](O)[C@@H](O)C[C@@H]1CC[C@@H]1[C@@H]2CC[C@]2(C)C(=O)CC[C@@H]12	.	0	0	1	-4	.
CC1=C(N2CC2)C(=O)C(CO)=C(N2CC2)C1=O	107	0	0	-8	-14	.
O=C1NC(=O)N(Cc2ccccc2)C(=O)/C1=C/c1cnn(-c2ccccc2)c1	.	.	.	.	.	47*
CC(=O)OC1CC[C@]2(C#N)[C@H]3CC[C@]4(C)[C@H](C5C=CC(=O)O5)CCC4(O)C3CCC2(O)C1 (stereo partly specified)	.	0	-1	14*	15	0
SMILES	H9c2 TAG inh	aDG glyco act	TbMetRS inhib	MC4R barr agon	MC4R antag cAMP	NTR1 ag
CCOc1cccc(CNCCc2c(C)[nH]c3ccc(OC(F)(F)F)cc23)c1O	.	0	-1	17*	8	36
COc1ccc(-n2nnnc2C(CCc2ccccc2)N2CCC(n3c(=O)[nH]c4ccccc43)CC2)cc1 (stereo unspecified)	.	-1	-1	.	.	.
CC(=O)OC1CC(OC2C(O)CC(OC3C(O)CC(OC4CCC5(C)C(CCC6C5CCC5(C)C(C7=CC(=O)OC7)CCC65O)C4)OC3C)OC2C)OC(C)C1OC1OC(CO)C(O)C(O)C1O (stereo unspecified)	-7	0	-1	33*	-5	.
CC(O)(CS(=O)(=O)c1ccccc1)C(=O)Nc1ccc(C(F)(F)F)cc1 (stereo unspecified)	.	0	0	1	4	0
O=C(Nc1ccc(C(=O)O)cc1)Oc1ccc(N(CCCl)CCCl)cc1	.	0	0	.	.	.
O=C1NCN(c2ccccc2)C12CCN(C(CCc1ccccc1)c1nnnn1C1CCCCC1)CC2 (stereo unspecified)	.	0	0	.	.	.
CC(=O)c1cn(Cc2ccccc2C#N)c2ccccc12	-36	7.5*	1	-1	18	1
COc1cc(C=C2C(=O)NC(=O)NC2=O)ccc1OCc1ccc([N+](=O)[O-])cc1	-27	0	0	-2	18	.
CC(O)(CS(=O)(=O)c1cccc(C(F)(F)F)c1)C(=O)Nc1cccc(C(F)(F)F)c1 (stereo unspecified)	.	0	0	10.0*	4	3
CC1OC(OC2CC(O)C3(CO)C4C(O)CC5(C)C(C6=CC(=O)OC6)CCC5(O)C4CCC3(O)C2)C(O)C(O)C1O (stereo unspecified)	.	0	0	16*	13	.
c1ccc(CN2COC3CCCCCC32)cc1 (stereo unspecified)	.	0	0	.	.	.
CN(C)c1ccc(C(=O)N/N=C/C23CC[C@@H](O)CC2(O)CC[C@@H]2[C@@H]3CCC3(C)C(C4=CC(=O)OC4)CCC23O)cc1 (stereo partly specified)	-1	0	0	14*	-7	-2
Cc1cccc(N=C2c3cc([N+](=O)[O-])ccc3-c3c2cc([N+](=O)[O-])cc3[N+](=O)[O-])c1	62*	0	0	-2	6	.
